# Source: PubChem BioAssay
# WT yeast gro inh = growth inhibition of WT yeast, mitochondrial fusion screen. mitochondrial fusion phenotypic screen, WT strain. inhibition, % at 10 µM. 190,000 compounds, 2.1% hits. AID 1362; in the data active = inhibition above about 58%; tested in S. cerevisiae
# Yeast growth inh = chemicals that inhibit yeast BB579 growth in restrictive medium (lifespan-shortening candidates). S. cerevisiae BB579 growth, OD615, 48 h. inhibition, % at 10 µM. 140,000 compounds, 0.51% hits. AID 804;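 active = inhibition above a set limit, 3 SD over the mean compound inhibition, cut at about 44% in these data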
#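 test system = yeast BB579 (DeaD) | buffer or medium = restrictive CSMM-D medium | doses = single compound dose of 10 µM, 0.25% DMSO final | times = 4 h preincubation and 48 h exposure at 30 °C | technique = culture absorbance at 615 nm | benchmarks = amphotericin B 10 µg/mL, positive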
# Yeast life ext = yeast lifespan extension | 130,000 compounds, 0.68% hits | inhibition of the nicotinamide effect, % at 10 µM | AID 775 | S. cerevisiae growth with nicotinamide, OD615; deaD strain in restrictive glucose medium;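 active = inhibition above a set limit, placed 3 SD over the median of all compounds, cut at about 26% in these data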;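 also: 0% = nicotinamide-treated wells and 100% = cells grown without nicotinamide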
#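 assay system = DeaD-strain S. cerevisiae | measured by = absorbance at 615 nm | probe or stimulus = nicotinamide 1.5 mM | buffer or medium = CSMM-D glucose medium, restrictive | times = 48 h at 30 °C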
# RAM inhibit = inhibitors of the yeast RAM network; S. cerevisiae dse1pr::URA3 reporter, 5-FOA growth OD615, 2 d; analog-sensitive cbk1-as2 kinase mutant strain; inhibition, % at 50 µM; 190,000 compounds, 1.8% hits; AID 868;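 active = inhibition above a set limit, 3 SD over mean compound inhibition, cut at about 8.4% in these data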;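 also: 0% = DMSO-only wells with no growth and 100% = 10 µM 1-NA-PP1 full growth; inhibition rescues growth on 5-FOA so higher OD means more RAM inhibition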
# RAM 5-FOA = RAM network inhibition, efflux-deficient strain. shares compounds with RAM inhibit. S. cerevisiae efflux-deficient reporter strain, 5-FOA growth OD615, 2 days. max inhibition, %. 1,200 tested, under 10 active; call rule not given here;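 also: plate controls were vehicle for no effect and reference inhibitor for full effect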
# Numbers without * were called inactive; nt = no result shown. Compounds with a hit are over-represented: about 4.3% of the library has one in this group of screens.
SMILES,WT yeast gro inh,Yeast growth inh,Yeast life ext,RAM inhibit,RAM 5-FOA
CN1CCN(C2=Nc3cc(Cl)ccc3Nc3ccccc32)CC1,2,-35,3,-1,nt
CCOC(=O)N1CCN(c2nc(C(F)(F)F)nc3c(C)cc(C)cc23)CC1,3,-34,5,7,nt
COc1ccc(NC(=O)COC(=O)c2ccc([N+](=O)[O-])o2)cc1Cl,20,nt,nt,2,nt
Cc1sc2ncnc(NCC(c3ccco3)N3CCCC3)c2c1C (centres undefined),-10,-22,-3,0,nt
Cc1ccc(N2N=C(c3ccc(F)cc3)CC2c2ccco2)cc1 (centres undefined),39,nt,nt,12*,4
CCN=c1scc(-c2cccs2)n1/N=C/c1cc(OC)ccc1O,47,-43,-2,12*,2
C=CCOC(=O)C1=C(C)NC(SCC)=C(C#N)C1c1ccc(Cl)cc1 (centres undefined),8,-44,5,13*,2
CC(=O)c1ccc(OCCn2cnc3ccccc32)cc1,3,9,-8,0,nt
CC(CCc1ccccc1)NC(=O)CNC(=S)N(Cc1cccs1)C1CCCC1 (centres undefined),28,nt,nt,12*,5
CCC1CCCCN1C(=O)c1sc2ncnc(N(CC)CC)c2c1C (centres undefined),3,nt,nt,0,nt
CCn1c2ccccc2c2cc(NC(=O)c3cc(OC)c(OC)c(OC)c3)ccc21,16,-11,-21,12*,4
CNCC(C)COc1ccccc1OCc1ccccc1 (centres undefined),-6,-17,1,20*,2
Cc1ccccc1OCC(O)Cn1c2ccccc2c2ccccc21 (centres undefined),20,-29,-13,13*,6
Cc1cccc(C)c1OC1(c2ccccc2)OC(=O)c2ccccc21 (centres undefined),5,-60,-13,12*,6
Cc1ccc(S(=O)(=O)n2nc(-c3ccc(Cl)cc3)nc2NCc2ccco2)cc1,27,-67,1,15*,4
FC(F)Oc1ccccc1/C=N/n1cnc2ccccc21,13,nt,nt,1,nt
C/C=C(\C)CN1CCN(c2cccc(C)c2C)CC1,-3,-29,-3,1,nt
CSCCC(NS(=O)(=O)c1ccc2ccccc2c1)C(=O)OCC(=O)c1ccc(C(C)C)cc1 (centres undefined),29,-16,6,15*,4
CCC(=O)Nc1ccccc1C(=O)OCc1ccc(C(=O)c2ccccc2)cc1,1,-50,-9,12*,3
CCNc1nc(NC(C)C)nc(SCCOc2ccc(C)cc2)n1,16,-51,-24,3,nt
O=C(Nc1ccccc1Cl)c1cccc(COc2cc(Cl)ccc2Cl)c1,-20,-43,-3,12*,5
Cc1ccc(C(=O)c2ccccc2C(=O)OCC(=O)Nc2ccc(SC(F)F)cc2)cc1,37,-34,5,13*,2
CCCCNC(=O)/C(C#N)=C/c1ccc2c(c1)OCCO2,-4,13,0,-1,nt
CCOc1ccc(NC(=NCc2ccc3c(c2)OCO3)SC2CC(=O)N(c3ccc(C(=O)O)cc3)C2=O)cc1 (centres undefined),-22,-55,4,4,nt
O=C(O)CC1S/C(=N/N=C/c2ccc(Br)cc2)N(c2ccccc2)C1=O (centres undefined),-6,nt,nt,13*,2
SMILES,WT yeast gro inh,Yeast growth inh,Yeast life ext,RAM inhibit,RAM 5-FOA
N#Cc1c2n(c(=S)n(-c3ccc(F)cc3)c1=O)CCCCC2,6,nt,nt,2,nt
CCCCn1cnc2sc(-c3ccccc3)cc2c1=O,-7,-25,-26,0,nt
COc1ccc(C(=O)O/N=C/c2c(C(F)(F)F)nn(C)c2SCc2ccccc2Cl)cc1,18,-63,6,12*,4
COc1ccc(OC2C(=O)N(Cc3ccc4c(c3)OCO4)C2c2cccs2)cc1 (centres undefined),0,-36,8,13*,3
O=S(=O)(c1ccccc1F)N(Cc1ccco1)Cc1nnc(-c2ccccc2Br)o1,0,-32,-2,17*,1
Cc1ccc(CNC(=O)c2ccc(N3CCCC3=O)cc2)cc1,8,-53,-8,5,nt
C(=N\NC(=Nc1ccccc1)c1ccccn1)/c1ccccn1,2,5,-1,1,nt
CC(=NCCc1c(C)[nH]c2ccc(C)cc12)C1=C(O)CC(c2ccccc2)CC1=O (centres undefined),15,-12,58*,3,nt
COc1ccc(CCc2nc(C)ccc2O)cc1,17,-36,4,1,nt
CCCN(CCC)C(=O)c1ccc2c(=O)n(Cc3ccco3)c(=S)[nH]c2c1,-2,nt,nt,25*,1
CCCN(N=Nc1cccc([N+](=O)[O-])c1)c1cccc([N+](=O)[O-])c1,14,-43,-10,12*,3
CCNc1nc(NC(C)C)nc(SCCOC(=O)c2ccccc2)n1,29,-16,-1,1,nt
COCCOC(=O)c1c(C)oc2ccc(OC(=O)COc3c(F)c(F)c(F)c(F)c3F)cc12,2,10,-6,16*,2
CCOc1ccc(NS(=O)(=O)c2ccc(NC(=S)NC(=O)CC(C)C)cc2)cc1,79*,-4,-7,12*,2
CC(=O)/C(=C/c1ccc(N(C)C)cc1)C(=O)c1ccccc1,6,-51,3,6,nt
CCn1cc(C(=O)N2CCCc3ccccc32)c2cc(OC)c(OC)cc2c1=O,-10,-32,-3,6,nt
COc1ccc2c(c1)CC/C(=C\C=C\c1ccccc1OC)C2=O,28,-26,nt,8,nt
COC(=O)c1ccc(-c2ncc(-c3cccc4ccccc34)o2)cc1,7,-13,nt,13*,2
COc1c(OC(C)=O)ccc(/C=C/c2ccc3cccc(OC)c3n2)c1[N+](=O)[O-],43,-24,-8,0,nt
CCN(CC)c1ccc2c(C)c(Cl)c(=O)oc2c1,11,nt,nt,-2,nt
CCCN(CCC)c1nc2ccccc2nc1C(C#N)C(=O)OC(C)COC (centres undefined),68*,-19,14,13*,2
CCc1ccccc1NC(=O)CN(C)C(=O)CSc1nc2cc(Cl)ccc2s1,-23,-37,6,6,nt
CCCCc1ccc(NC(=S)Nc2ccc(Cl)c(S(=O)(=O)N(C)C)c2)cc1,77*,-10,3,16*,6
O=C(NCCc1ccc(Cl)cc1)C1CCN(S(=O)(=O)c2ccc(Br)s2)CC1,25,nt,nt,8,nt
Cc1ccc(-n2nnc3c(=O)n(CC(=O)N4CCCC4)cnc32)cc1,9,-41,-13,0,nt
C/C(=N\NC(=S)NCc1ccccc1)c1ccc(C#N)cc1,31,nt,nt,4,nt
CCOC(=O)Nc1ccc2c(c1)nc(CN1CCCCC1)n2C,-8,nt,nt,2,nt
